Assay [1] can be described thus: inhibitors of TNFa-induced NFkB p65 translocation, primary screen, imaging, HUVEC, MLSMR starter and 10KST1 sets (AID 438;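 active = inhibition above 20% together with a positive visual image hit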;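 note: compound added about 3h40 before a 20 min TNFalpha stimulation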;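 for inhibition: signal is the nuclear over cytoplasmic p65 intensity ratio per well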). Particulars: HUVEC TNFa-induced p65 nuclear translocation; cell count: measured here: nuclei count (cytotoxicity indicator), at 2.08 µM; inhibition: at 2 µM, stronger effect = higher value, 0% TNFa-plus-vehicle, 100% no-TNFa wells.
The nature of assay [2]: inhibitors of E-selectin induction by TNFa, primary screen, imaging, HUVEC, immunofluorescence, MLSMR starter and 10KST1 sets (AID 487;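 active = visually confirmed hit in the image check and inhibition above 20%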;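 for inhibition: signal is fraction of cell area covered by stained E-selectin grains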;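 for nuclei count: 100% = median nuclei count of all wells on the same plate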). The settings on record: HUVEC TNFalpha-induced E-selectin immunofluorescence imaging, at 2 µM; inhibition: stronger effect = higher value; nuclei count: measured here: cell number, toxicity.
A short description of assay [3]: DUSP6 inhibitors restoring Erk phosphorylation by chemical complementation, primary imaging in DUSP6-transfected HeLa (AID 609;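 active = compounds giving at least 50% inhibition in the cell-based MKP-3 phosphatase rescue imaging test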;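 for inhibition: phospho-Erk level distribution per well compared with pooled transfected vehicle control wells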). Particulars: HeLa MKP-3 transfected, phospho-Erk imaging KS statistic, at 10 µM, cells stimulated with TPA for 15 min.
Assay [4] has as its target Dual specificity protein phosphatase 6 (Homo sapiens) (UniProt Q16828). Described as above. The settings on record: HeLa MKP-3 transfected, phospho-Erk imaging KS statistic; at 10 µM; stronger effect = higher value; cells stimulated with TPA for 15 min.
The target in assay [5] is Voltage-gated potassium channel subunit beta-2 (Rattus norvegicus) (UniProt P62483). Description: KvBeta enzyme negative modulators, primary screen, biochemical, NADPH fluorescence (AID 622;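 active = fluorescence slope higher than the sample average by over 3 SD, cut at about -0.22 in these data, passing the limit was not always enough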;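 note: slope of raw intensity against log time taken from 70 to 1610 s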). Particulars: recombinant KvBeta, 4-cyanobenzaldehyde reduction, at 10 µM, stronger effect = higher value.
Assay [6] has the same target. Description: KvBeta positive modulators, primary screen, biochemical, NADPH fluorescence (AID 623;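 active = NADPH fluorescence slope more negative than the mean of all samples by about 3 SD, 99.7% confidence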;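 note: fluorescence intensity change per second fitted from 20 to 320 s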). The settings on record: Recombinant KvBeta, NADPH fluorescence decrease slope, 10 min; at 10 µM; stronger effect = lower value.
Assay [7] deals with Muscarinic acetylcholine receptor M4 (Homo sapiens) (UniProt P08173). Description: compounds altering M4/GIRK thallium flux, either direction, primary screen, M4 allosteric agonist project, cell-based, HEK293 M4/GIRK, BTC-AM (AID 625).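 Note: thallium influx through GIRK channels coupled to M4 in HEK293 cells with BTC-AM dye.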 The settings on record: at 10 µM, actives lie on both sides. The method, boiled down: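 System: HEK293 cells with M4 receptor and GIRK channels | Incubation: Cells overnight at 37 °C, BTC-AM loading 1 h, reads 2 min total | Technique: Kinetic BTC-AM fluorescence sampled at 1 Hz, 10 s pre-addition baseline | Measure: Post-addition slope, 15–24 s, of baseline-normalized fluorescence | Control set: Carbachol positive, DMSO negative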

Assay [8] is described as follows: inhibitors of larval lipid processing in zebrafish, primary screen, whole organism, PED6 fluorescence, gall bladder and intestine (AID 686;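 active = a full or partial loss of lipid-probe fluorescence in the fish gall bladder, intestine or both, judged by eye; inactive = no fluorescence loss, or compound toxic to the fish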;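 note: larvae 5 to 7 days old with five fish per well; signal comes from phospholipase A2 cleavage of quenched PED6 carried via bile; overnight exposure to compound and PED6 before scoring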). The settings on record: Zebrafish larvae PED6 lipid processing, fluorescence scoring; screened at 20 µM (by protocol). In outline:
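Test system – live zebrafish larvae aged 5-7 days, whole organism · Buffer or medium – E3 fish medium · Reagent – quenched phospholipase substrate PED6, 100 nM final, ingested by larvae · Doses – 20 µM single dose · Incubation – overnight compound and PED6 incubation · Technique – visual fluorescence microscopy scoring of gall bladder, gut · Read-out basis – visual per-well fluorescence inhibition score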

Assay [9] in a line: inhibitors of Chlamydomonas gravitaxis, primary screen, whole organism, Chlamydomonas reinhardtii, WT vs cilia-less mutant, absorbance, 96-well (AID 463189;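 active = inhibition at or above 50% relative to wild type and mutant plate controls; inactive = inhibition below 50%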;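 note: 0% = wild type cc124 cells in DMSO and 100% = ciliumless bld1 mutant cells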). The settings on record: OD600 absorbance, 2 days, at 10 µM, stronger effect = higher value.
The mark [10] stands for this setting: measured here: cell density z-score.
The mark [11] stands for this setting: measured here: nuclear c-Myc green intensity z-score.
The mark [12] stands for this setting: measured here: nuclear pErk red intensity z-score, stronger effect = higher value.

The source made the active and inactive calls.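 Rule for the calls, unless noted: active = fluorescence slope after compound addition differing from the mean of all tested samples at 99.7% confidence, mostly higher but some lower; inactive = the rest.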

Chain of Muscarinic acetylcholine receptor M4 (Homo sapiens) (P08173 whole entry, looked up): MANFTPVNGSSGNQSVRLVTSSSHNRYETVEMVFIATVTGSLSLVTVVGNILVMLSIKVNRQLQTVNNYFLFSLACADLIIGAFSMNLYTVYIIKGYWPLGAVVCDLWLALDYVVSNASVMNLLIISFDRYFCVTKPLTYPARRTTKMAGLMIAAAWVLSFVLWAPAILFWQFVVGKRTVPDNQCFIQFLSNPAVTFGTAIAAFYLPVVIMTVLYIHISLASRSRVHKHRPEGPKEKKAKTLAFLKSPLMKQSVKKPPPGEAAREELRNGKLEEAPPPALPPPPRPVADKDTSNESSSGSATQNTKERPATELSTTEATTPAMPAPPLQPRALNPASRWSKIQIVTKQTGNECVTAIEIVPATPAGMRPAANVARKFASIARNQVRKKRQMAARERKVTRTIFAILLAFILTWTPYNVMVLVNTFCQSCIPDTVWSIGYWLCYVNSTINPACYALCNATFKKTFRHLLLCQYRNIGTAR
Chain of Dual specificity protein phosphatase 6 (Homo sapiens) (Q16828 whole entry, looked up): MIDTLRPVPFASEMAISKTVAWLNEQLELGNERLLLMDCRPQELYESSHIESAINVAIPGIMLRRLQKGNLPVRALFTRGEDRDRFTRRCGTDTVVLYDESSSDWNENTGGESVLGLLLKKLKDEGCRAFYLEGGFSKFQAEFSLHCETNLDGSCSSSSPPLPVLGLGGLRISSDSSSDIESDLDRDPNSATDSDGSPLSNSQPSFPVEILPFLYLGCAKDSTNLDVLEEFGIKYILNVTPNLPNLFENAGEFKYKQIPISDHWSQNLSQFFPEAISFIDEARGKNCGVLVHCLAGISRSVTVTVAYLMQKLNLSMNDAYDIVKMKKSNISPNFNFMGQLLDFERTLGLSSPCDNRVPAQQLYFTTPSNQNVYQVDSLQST
Chain of Voltage-gated potassium channel subunit beta-2 (Rattus norvegicus) (P62483 whole entry, looked up): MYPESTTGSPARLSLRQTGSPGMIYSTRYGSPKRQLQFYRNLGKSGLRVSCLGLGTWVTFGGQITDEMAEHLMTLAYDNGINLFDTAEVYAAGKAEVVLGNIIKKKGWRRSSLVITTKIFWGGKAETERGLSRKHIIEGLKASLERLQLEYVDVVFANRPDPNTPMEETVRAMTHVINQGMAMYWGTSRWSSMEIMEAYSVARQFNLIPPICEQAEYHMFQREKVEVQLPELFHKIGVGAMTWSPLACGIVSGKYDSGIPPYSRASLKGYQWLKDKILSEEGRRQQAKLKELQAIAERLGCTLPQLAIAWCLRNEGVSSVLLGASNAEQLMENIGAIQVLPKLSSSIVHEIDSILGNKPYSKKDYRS

On to `O=C(C1=C(O)C(=O)N(CCCN2CCOCC2)C1c1ccccn1)c1cc2ccccc2o1` (centres undefined), for which the cell count in assay [1] worked out at 558. The inhibition (commonly the drop in the measured response relative to a control, in per cent) in [1] is -4.5% (inactive); in assay [2] it was 55.2% (inactive); in assay [4], 12.7% (inactive); in assay [9], 23.5% (inactive). Moreover, the nuclei count in assay [2] stood at 95.5%. Also, the z-score in assay [3] (setting [10]) was 0.823; in assay [3] (setting [11]) it was 0.459; in [3] (setting [12]) it was -0.11. The fluorescence slope in assay [5] was -0.441 (inactive); in assay [7] it was 0.0054 (inactive). Besides, the NADPH fluorescence slope in assay [6] is -0.000374 (active). Moreover, in assay [8], the compound was classed as inactive.
As to `CCCCCOc1ccccc1C(=O)NCC(=O)O`, the cell count in [1] was determined as 376. Further, the inhibition in assay [1] was -5% (inactive); in [2] it was -55.5% (inactive); in assay [4] it was -0.584% (inactive); in [9], -2.86% (inactive). Also, the nuclei count in assay [2] came out at 169%. Further, the results for the z-score in assay [3] (setting [10]), in assay [3] (setting [11]) and in assay [3] (setting [12]) were 0.663, -0.72 and -0.603, respectively. Besides, the fluorescence slope in assay [5] was -0.438 (inactive); in assay [7], 0.00543 (inactive). Moreover, the NADPH fluorescence slope in assay [6] was -9.1e-05 (inactive). For the same compound, the compound was called inactive in assay [8].
For the compound `CCOC(=O)N1CCN(C2OC(=O)c3ccccc32)CC1` (centres undefined), the cell count in assay [1] came out at 380. The inhibition in assay [1] was 0.8% (inactive); in assay [2], -125% (inactive); in assay [4], 24.4% (inactive); in assay [9], 14% (inactive). The compound further yielded a nuclei count in [2] of 146%. In addition, the figures for the z-score in assay [3] (setting [10]), in assay [3] (setting [11]) and in [3] (setting [12]) were -0.546, -0.533 and -0.506, respectively. Besides, the fluorescence slope is -0.459 (inactive) in assay [5] and 0.00469 (inactive) in assay [7]. Further, the NADPH fluorescence slope in [6] is -0.000295 (inactive). Further, the outcome in [8] was “inactive; toxic”.
For the compound `Cc1cc(C)n(CC2CC(=O)N(c3ccc(C)c(Cl)c3)C2=O)n1` (centres undefined), the cell count in assay [1] came out at 597. The inhibition is -3.7% (inactive) in assay [1], 19% (inactive) in [2], 12.8% (inactive) in [4] and -14.7% (inactive) in [9]. In [2], this compound came in with a nuclei count of 93.4%. In addition, the results for the z-score in [3] (setting [10]), in [3] (setting [11]) and in [3] (setting [12]) were 1.31, -0.417 and 0.186, respectively. Also, the results for the fluorescence slope in assay [5] and in [7] were -0.517 (inactive) and 0.00527 (inactive), respectively. Further, in assay [6], the NADPH fluorescence slope was -2.4e-05 (inactive). Further, in assay [8], the compound was classed as inactive.
For the compound `FC(F)(F)c1cccc(N2CCc3cn[nH]c32)c1`, the cell count in [1] was found to be 690. The inhibition was 2.2% (inactive) in [1], -30.9% (inactive) in [2], 15.9% (inactive) in [4] and -4.32% (inactive) in assay [9]. Also, the nuclei count in [2] came to 178%. The z-score in assay [3] (setting [10]) was determined as 0.755; in assay [3] (setting [11]), 0.954; in assay [3] (setting [12]), 0.248. In addition, the figures for the fluorescence slope in assay [5] and in assay [7] were -0.48 (inactive) and 0.00449 (inactive), respectively. Also, the NADPH fluorescence slope in assay [6] is -6.5e-05 (inactive). Moreover, the compound was called inactive in assay [8].
Turning to `CCC(NC(=O)Nn1cnnc1)(C(F)(F)F)C(F)(F)F`, the cell count in [1] was found to be 726. Moreover, the inhibition in assay [1] was 3.1% (inactive); in [2], -59.3% (inactive); in assay [4] it was 1.98% (inactive); in assay [9] it was 19.5% (inactive). In [2], this compound yielded a nuclei count of 185%. Besides, the figures for the z-score in assay [3] (setting [10]), in assay [3] (setting [11]) and in [3] (setting [12]) were -0.283, -1.06 and 1.12, respectively. The figures for the fluorescence slope in assay [5] and in assay [7] were -0.49 (inactive) and 0.00453 (inactive), respectively. In addition, the NADPH fluorescence slope in assay [6] was -6.6e-05 (inactive). Besides, the compound was classed as inactive in [8].
For `Cc1cc(=O)oc2cc(OCC(=O)NCc3cccnc3)ccc12`, in assay [1], the cell count is 618. Besides, the inhibition in assay [1] is 9% (inactive); in assay [2] it was -1.6% (inactive); in assay [4], -3.95% (inactive); in assay [9], -0.087% (inactive). The compound also had a nuclei count in assay [2] of 105%. Further, the z-score in assay [3] (setting [10]) is -0.419; in [3] (setting [11]), -0.48; in [3] (setting [12]) it was 0.0246. Besides, the fluorescence slope in assay [5] is -0.428 (inactive); in assay [7], 0.00447 (inactive). Besides, the NADPH fluorescence slope in assay [6] was -5e-05 (inactive). Besides, the outcome in assay [8] was inactive.
For the compound `CCCNc1ncnc2c1cnn2-c1ccc(OC)cc1`, the cell count in assay [1] is 631. Also, the inhibition in [1] was -12.5% (inactive); in assay [2] it was -39.6% (inactive); in assay [4], 1.42% (inactive); in [9], -16% (inactive). The nuclei count in [2] was found to be 185%. Besides, the z-score was -1.64 in [3] (setting [10]), -0.363 in [3] (setting [11]) and 0.771 in assay [3] (setting [12]). The values for the fluorescence slope in assay [5] and in assay [7] were -0.37 (inactive) and 0.00652 (inactive), respectively. In assay [6], the NADPH fluorescence slope was -4.9e-05 (inactive). For the same compound, the result in assay [8] was inactive.
In the case of `N#Cc1nc(COc2ccc(Br)cc2)oc1NCCN1CCOCC1`, in assay [1], the cell count came to 510. In addition, the inhibition in assay [1] was -5.5% (inactive); in assay [2], -38.7% (inactive); in assay [4] it was 7.7% (inactive); in [9], -13.6% (inactive). In [2], this compound had a nuclei count of 169%. In addition, the z-score in assay [3] (setting [10]) amounted to 0.361; in assay [3] (setting [11]), 0.776; in assay [3] (setting [12]), 1.07. Further, the fluorescence slope was -0.432 (inactive) in [5] and 0.00542 (inactive) in assay [7]. Further, the NADPH fluorescence slope in assay [6] was -4.4e-05 (inactive). Also, the call in [8] was inactive.
For the compound `C=C(C)CN(CC)CCC(=O)Nc1ccc(OC)cc1OC`, in [1], the cell count stood at 486. For the same compound, the inhibition is -7.5% (inactive) in assay [1], -273% (inactive) in assay [2], -7.28% (inactive) in assay [4] and 11.3% (inactive) in assay [9]. Also, in [2], the nuclei count came to 172%. For the same compound, the z-score in assay [3] (setting [10]) is -0.562; in [3] (setting [11]), 0.149; in [3] (setting [12]) it was 0.762. Moreover, the fluorescence slope is -0.424 (inactive) in assay [5] and 0.0048 (inactive) in [7]. Moreover, the NADPH fluorescence slope in assay [6] is -3.9e-05 (inactive). For the same compound, in assay [8], the compound was called inactive.
With `CCCCCOC(=O)Cc1c(C)nc(-c2ccccc2)[nH]c1=O`, the cell count in assay [1] stood at 373. The inhibition is -0.5% (inactive) in [1], -157% (inactive) in [2], 30.7% (inactive) in assay [4] and 32% (inactive) in assay [9]. This compound had a nuclei count in [2] of 157%. Further, the z-score in assay [3] (setting [10]) is 1.82; in [3] (setting [11]), -0.595; in [3] (setting [12]) it was -0.463. Also, the figures for the fluorescence slope in [5] and in [7] were -0.474 (inactive) and 0.00469 (inactive), respectively. In assay [6], the NADPH fluorescence slope was -7.9e-05 (inactive). For the same compound, the compound was called inactive in assay [8].
Turning to `COC(=O)c1ccc(C2/C(=C(\O)c3ccc(OC)c(C)c3)C(=O)C(=O)N2c2cc(C)on2)cc1` (centres undefined), the cell count in assay [1] was found to be 664. Moreover, the inhibition is -16.1% (inactive) in [1], -48.1% (inactive) in [2], -1.12% (inactive) in assay [4] and 16.4% (inactive) in assay [9]. Also, the nuclei count in assay [2] stood at 165%. Moreover, the z-score was -1.19 in assay [3] (setting [10]), 0.297 in assay [3] (setting [11]) and 0.0353 in assay [3] (setting [12]). Further, the fluorescence slope in assay [5] was -0.444 (inactive); in assay [7], 0.00525 (inactive). Moreover, the NADPH fluorescence slope in assay [6] was -3.1e-05 (inactive). Further, the compound was classed as inactive in [8].
With `Cc1c(=O)n(OCc2c(F)cccc2F)c2ccccc2[n+]1[O-]`, in assay [1], the cell count turned out to be 542. Further, the inhibition is -10.8% (inactive) in assay [1], -125% (inactive) in assay [2], 3.97% (inactive) in assay [4] and -0.428% (inactive) in assay [9]. For the same compound, in assay [2], the nuclei count is 163%. The values for the z-score in [3] (setting [10]), in assay [3] (setting [11]) and in assay [3] (setting [12]) were -0.166, -0.624 and -0.0317, respectively. The fluorescence slope is -0.406 (inactive) in assay [5] and 0.00531 (inactive) in assay [7]. Moreover, the NADPH fluorescence slope in assay [6] was -4.3e-05 (inactive). Further, the outcome in assay [8] was inactive.

Values taken from PubChem BioAssay.
